E coli WT exp: growth inhibitors of wild-type E. coli, primary screen, strain BW25113, expanded library, OD600. OD600 absorbance. actives 0.15% (n = 98,000). growth inhibition, % at 100 µM. AID 710, 2007;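 active means growth inhibition above about 50% at one test dose, limit read from the data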;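 further: growth measured after 20 h incubation at 37 °C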
PLAP act: PLAP enzyme activators, biochemical, luminescence, HTS; Alkaline phosphatase, placental type (Homo sapiens), P05187; purified PLAP enzyme, luminescent substrate read-out; active compounds read high; activation fold at 20 µM; actives 1.2% (n = 96,000); AID 696, 2007; in the data active means activation fold above about 2
Target sequence (P05187 whole entry, looked up): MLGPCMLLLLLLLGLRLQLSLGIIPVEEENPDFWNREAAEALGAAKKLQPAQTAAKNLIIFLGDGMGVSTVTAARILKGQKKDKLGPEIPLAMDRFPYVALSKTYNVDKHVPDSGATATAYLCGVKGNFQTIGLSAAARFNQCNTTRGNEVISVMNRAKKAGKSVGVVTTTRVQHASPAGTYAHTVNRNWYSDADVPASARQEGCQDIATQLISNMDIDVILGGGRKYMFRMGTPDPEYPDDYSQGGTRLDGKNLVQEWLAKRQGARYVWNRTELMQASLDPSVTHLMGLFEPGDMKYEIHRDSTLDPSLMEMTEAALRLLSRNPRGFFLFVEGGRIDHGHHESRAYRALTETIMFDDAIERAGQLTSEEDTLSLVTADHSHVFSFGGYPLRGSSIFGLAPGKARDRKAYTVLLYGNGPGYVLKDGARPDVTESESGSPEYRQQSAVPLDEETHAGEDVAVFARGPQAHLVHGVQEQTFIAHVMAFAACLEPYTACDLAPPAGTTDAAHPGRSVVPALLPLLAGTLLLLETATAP
tolC growth inh: growth inhibitors of E. coli tolC mutant, primary screen, strain BW25113 ΔtolC::kan, 384-well. growth inhibition, % at 10 µM (by protocol). OD615. actives 2.2% (n = 65,000);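 active means growth inhibition at or above a cutoff equal to the mean over every tested compound plus 3 SD, cut at about 60% in these data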;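 further: growth measured after 20 h incubation at 37 °C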
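Test system – E. coli BW25113 ΔtolC::kan, tolC deletion mutant strain · Detection – OD at 615 nm · Buffer or medium – LB with kanamycin 50 µg/mL · Times – 20 h compound exposure of bacteria at 37 °C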
PostGolgi ctrl: growth inhibition of yeast control strain, primary screen, counter-screen for post-Golgi transport modulator project; efflux-deficient yeast background strain, growth absorbance A615, 16 h; inhibition, % at 10 µM; actives 5% (n = 98,000); AID 738, 2007
HePTP inh: inhibitors of human HePTP phosphatase, primary screen, biochemical, absorbance, leukemia target | AID 521, 2006 | recombinant HePTP phosphatase activity, OD absorbance | inhibition, % at 20 µM | actives 0.64% (n = 110,000); in the data active means inhibition above about 50%;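 further: plate controls were vehicle for no effect and reference inhibitor for full effect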
PostGolgi yeast: phenotypic screen on post-Golgi transport, primary screen | actives 0.9% (n = 98,000) | inhibition, % at 10 µM | post-Golgi transport phenotypic cell assay;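 further: yeast cells grown in 1536-well plates; yeast grown about 18 h at 30C before absorbance read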
Active calls of the source: *; / = no result given. This is a sample that favours compounds with a hit; in the whole collection about 5.5% have one here. Unless noted, no stated cut-off is given here; in the data, active means inhibition above about 30%; inactive means the rest.

SMILES | E coli WT exp | PLAP act | tolC growth inh | PostGolgi ctrl | HePTP inh | PostGolgi yeast
O=C(Nc1ccccc1C(=O)Nc1ccc(Cl)cc1)c1ccccn1 | / | / | / | / | -2 | /
O=C1N/C(=N\N=C\c2cccnc2)SC1Cc1ccc(SC(F)F)cc1 (stereo unspecified) | -9 | 2.1* | / | 3 | / | 3
O=C(O)c1cccc2c1NC(c1ccc(Cl)cc1)C1CC=CC21 (stereo unspecified) | / | / | / | / | 104* | /
CCN(CC)C(=O)CN(c1ccc(Cl)cc1)S(C)(=O)=O | / | / | / | / | 6 | /
O=C(CCS(=O)(=O)Cc1ccccc1)NCC1CCCO1 (stereo unspecified) | 9 | 0.8 | -20 | 34* | 10 | -4
CCOc1cc(C(c2c(C)[nH][nH]c2=O)c2c(C)[nH][nH]c2=O)ccc1OC(=O)c1cccc([N+](=O)[O-])c1 | 4 | 1.9 | / | 2 | / | 1
COc1ccc(/C=C/C(=O)Nc2c(F)c(F)c(F)c(F)c2F)cc1 | / | / | / | / | 6 | /
Fc1cccc(NC(=S)NC(c2ccccc2)c2ccccc2)c1 | / | / | / | / | 8 | /
Cn1c(=O)[nH]c(=O)c2ncn(Cc3ccccc3)c21 | / | / | / | / | 8 | /
COC(=O)C(C)N(C(=O)c1cccc2ccccc12)c1c(C)cccc1C (stereo unspecified) | -9 | 1.3 | / | 36* | -12 | 10
O=C(NCc1ccco1)C(C(=O)c1ccc(F)cc1)n1ccccc1=O (stereo unspecified) | 8 | 1.2 | 97* | -11 | 8 | 14
CC(C)c1ccc(NC(=O)Nc2cccc3ccccc23)cc1 | / | / | / | / | -2 | /
Cc1cc(C)n2nc(SCc3nnc(SCc4ccccc4Cl)s3)nc2n1 | -17 | 0.9 | / | 36* | / | -2
Cc1ccc(-n2cnc3cc(NCc4cccs4)ccc32)cc1 | -10 | 21 | / | 15 | / | -11
COC(=O)CN(c1ccc(OC)cc1)S(=O)(=O)c1c(C)noc1C | 2 | 1 | -18 | 33* | 5 | 1
O=C(CCCn1c(=S)[nH]c2cc3c(cc2c1=O)OCO3)N1CCN(c2ncccn2)CC1 | -5 | 1.1 | 2 | 43* | -9 | 10
CC(C)Sc1nc(N2CCOCC2)c2c3c(sc2n1)COC(C)(C)C3 | -8 | 1.3 | / | 43* | / | -3
COc1ccc(N/C=C(\C#N)c2nc3ccccc3n2C)c(OC)c1 | -9 | 1.8 | 22 | 49* | 5 | 24
CC(C)c1ccc(-c2cc(C(=O)N3CCCC3)c3ccccc3n2)cc1 | / | / | / | / | 10 | /
Nc1ccc(-c2nc3c(Cl)c(N)ccc3[nH]2)cc1 | 3 | 1.1 | -5 | 33* | 0 | 6
COCCCNC(=O)c1ccc(Br)cc1 | / | / | / | / | -17 | /
N#CC1=C(N)N2C(=C(C#N)C13CCN(Cc1ccccc1)CC3)Nc1ccccc12 | 9 | 1.5 | 22 | 30* | 0 | -20
CCOC(=O)N1CCC(NC(=O)c2cccc3c2C(=O)N(c2ccc(OC)cc2)C3)CC1 | -20 | 1.4 | 49 | 38* | 47 | -1
CCN(Cc1cc2ccccc2[nH]c1=O)S(=O)(=O)c1ccccc1 | 5 | 0.9 | 16 | 30* | 14 | 0
Cc1ccccc1Cn1c(C(=O)OC(C)C)cc2c1ccn2C | 6 | 1.1 | / | 15 | / | -15
SMILES | E coli WT exp | PLAP act | tolC growth inh | PostGolgi ctrl | HePTP inh | PostGolgi yeast
CCC1(c2ccccc2)OC(=O)C2C3CCCCC3=C3CCCCC3C21 (stereo unspecified) | / | / | / | / | 9 | /
O=C(CCN1C(=O)c2ccccc2C1=O)N1CCN(C2c3ccccc3-c3ccccc32)CC1 | 2 | 1.5 | / | 53* | / | -1
CCOc1ccc(OCC)c(NC(=O)CN(c2ccc(C)cc2)S(=O)(=O)c2c(C)noc2C)c1 | -18 | 1.5 | 18 | 5 | -4 | -1
Cc1ccc(N2CCN(C(=O)CCc3nc4ccccc4[nH]3)CC2)c(C)c1 | 10 | / | / | 11 | / | -2
Cc1ccc(-c2nc(NC(=O)c3nn(C)cc3[N+](=O)[O-])sc2C)cc1 | -3 | 1.1 | / | 1 | / | 14
Cc1ccc(NCCC(=O)c2ccc(Br)cc2)cc1C | / | / | / | / | -10 | /
CCn1c(=O)cc(OCC(=O)N2CCN(C(=O)c3ccco3)CC2)c2ccccc21 | -1 | 1.1 | -9 | 0 | -5 | 1
CCN(CC)C(=S)Sc1c(-c2ccccc2)c2cc(Cl)ccc2[nH]c1=O | -12 | 1.6 | / | 32* | / | 18
O=C1C(=O)N(c2cccnc2)C(c2ccc(O)cc2)/C1=C(\O)c1ccccc1 (stereo unspecified) | / | / | / | / | 3 | /
c1ccc2c(-c3csc(N4CCOCC4)n3)cccc2c1 | / | / | / | / | -10 | /
Cc1cccc(N2CCN(C(=O)c3ccc(Cl)c(Cl)c3)CC2)c1C | / | / | / | / | -4 | /
COc1ccc(CNC(=O)c2cc(-c3ccccc3OC)on2)cc1 | -2 | 0.8 | 69* | 16 | -3 | 1
COc1ccc(CC(=O)Nc2cccc(NC(=O)Cc3ccc(OC)cc3)c2)cc1 | / | / | / | / | 5 | /
Cc1cc(=O)[nH]c(N2CCc3ccccc3C2)n1 | 2 | 1 | / | 46* | / | 2
Cc1ccc(C)c(NS(=O)(=O)c2cc(C(=O)N3CCc4ccccc4C3)ccc2Cl)c1 | -12 | 1.2 | / | 71* | / | 104*
Cc1onc(-c2ccccc2)c1-c1nc2ccccc2c(=O)o1 | -12 | 1.5 | / | 32* | / | 12
Cc1ccccc1Cn1nc(C)c(NC(=O)c2sc3ccccc3c2Cl)c1C | -7 | 0.9 | / | 33* | / | 2
Cc1c(C#N)c2ccccc2n1CCOc1ccccc1F | -8 | 0.7 | 20 | 67* | 3 | 3
CCOC(=O)c1nnc(-c2ccccc2)nc1NCc1ccc(Cl)cc1 | -14 | 1.1 | / | 39* | / | 15
c1ccc(Cn2ncc3c(N4CCN(c5ccccn5)CC4)ncnc32)cc1 | / | / | / | / | 18 | /
O=[N+]([O-])c1cc(-c2cnc3ccccc3n2)ccc1Oc1ccc(F)cc1 | -16 | 1 | / | 15 | / | 0
O=C(c1ccc(Br)s1)N1CCN(C/C=C/c2ccccc2)CC1 | 10 | 2* | / | 28 | / | 0
Cc1nc(NCCN2CCOCC2)c2oc3ccccc3c2n1 | 6 | 1 | 3 | 1 | -12 | -13
CCC(C(=O)Nc1sc(C(=O)OC(C)C)c(C)c1C#N)c1ccccc1 (stereo unspecified) | / | / | / | / | -5 | /
CCOc1cc(/C=c2/sc3nc4ccccc4n3c2=O)cc(I)c1OCC | / | / | / | / | -3 | /
O=C(Oc1c(Cl)cc(Cl)c2cccnc12)c1ccco1 | 100* | 2.1* | / | 31* | / | 6
CCN(CC)S(=O)(=O)c1cc(C(=O)NCc2ccccc2)ccc1Cl | / | / | / | / | -5 | /
CC1COC(c2cccn2Cc2ccccc2Cl)=N1 (stereo unspecified) | 5 | 1 | -4 | 5 | -10 | 4
CC1CN(C2CCN(S(=O)(=O)c3ccc4ccccc4c3)CC2)CC(C)O1 (stereo unspecified) | 6 | 1.4 | 5 | 38* | -1 | 83*
O=c1/c(=C/c2ccco2)sc2nc(-c3ccccc3Br)nn12 | -12 | 2.2* | -12 | 1 | 15 | 4

Screens deposited in PubChem by several laboratories.
